Reference: ChEMBL document CHEMBL3102732, “Potential antiviral lignans from the roots of Saururus chinensis with activity against Epstein-Barr virus lytic replication” (J Nat Prod, 2014)

Key:
[1] = Selectivity index, ratio of CC50 for human P3HR1 cells to EC50 for EBV infected in human P3HR1 cells; parameters: species or system P3HR-1
Outline: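 CC50: P3HR-1 cells treated or untreated with compounds, viability counted by Trypan blue exclusion under light microscope 2 days post-treatment, relative to nondrug-treated controls, CC50 from dose-response curves. EC50: TPA (20 ng/mL)/sodium butyrate (0.3 mM)-induced P3HR-1 cells, compounds added 3 h later, EBV EBNA1 DNA quantified by real-time PCR at 48 h. Ratio CC50/EC50.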

[2] = Cytotoxicity against human P3HR1 cells assessed as cell viability after 2 days by trypan blue staining-based light microscopy; parameters: species or system P3HR-1
Human gammaherpesvirus 4 = assay: Antiviral activity against EBV infected in human P3HR1 cells assessed as inhibition of lytic viral DNA replication after 48 hrs by RT-PCR analysis; assay type: functional, organism-based; conditions: human gammaherpesvirus 4, P3HR-1, 48 h
Outline: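 P3HR-1 Burkitt lymphoma cells latently carrying EBV, grown in RPMI 1640 with 10% FBS, induced to lytic replication with TPA 20 ng/mL plus sodium butyrate 0.3 mM. Compounds added 3 h later across a concentration range. At 48 h post-induction, total cellular DNA purified, EBV genome copies quantified by SYBR green real-time PCR for EBNA1. Noninduced background subtracted, normalised to untreated induced cells, EC50 from dose-response curve.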

| Structure (SMILES) | Ratio CC50/EC50 [1] | CC50 at 48 h [2] [µM] | EC50 (Human gammaherpesvirus 4) [µM] |
| --- | --- | --- | --- |
| COc1ccc([C@H]2O[C@@H](c3cc(OC)c(OC)c(OC)c3)[C@H](C)[C@@H]2C)cc1OC | 2.5 | 172 | 67.9 |
| COc1cc([C@@H](O)[C@@H](C)Oc2ccc([C@H]3O[C@H](c4ccc(O[C@H](C)[C@H](O)c5ccc(OC)c(OC)c5)c(OC)c4)[C@H](C)[C@H]3C)cc2OC)ccc1O | 9.2 | 69.5 | 7.55 |
| C=CCc1cc(OC)c(O[C@H](COC(C)=O)[C@H](O)c2cc(OC)c(OC)c(OC)c2)c(OC)c1 | 3.7 | 194 | 53.3 |
| COc1ccc([C@H]2O[C@@H](c3cc(OC)c(O)c(OC)c3)[C@H](C)[C@@H]2C)cc1OC | 8.6 | 100 | 11.6 |
| COc1ccc([C@@H](O)[C@@H](C)Oc2ccc([C@H]3O[C@@]4(c5ccc(O[C@H](C)[C@H](O)c6ccc(OC)c(OC)c6)c(OC)c5)O[C@@]4(C)[C@H]3C)cc2OC)cc1OC (relative stereo) | 4.4 | 64.8 | 14.5 |
| C=CCc1cc(OC)c(O[C@H](C)[C@H](OC(C)=O)c2cc(OC)c(OC)c(OC)c2)c(OC)c1 | 4 | 85 | 21.5 |
| COc1cc([C@H]2O[C@@H](c3cc(OC)c(OC)c(OC)c3)[C@H](C)[C@@H]2C)cc(O)c1OC | 1.9 | 32 | 16.7 |
| COc1cc(C(=O)[C@@H](C)Oc2c(OC)cc(/C=C/CO)cc2OC)cc(OC)c1OC | >2.5 | > 200 | 80.1 |
| COc1ccc([C@@H](O)[C@@H](C)Oc2ccc([C@H]3O[C@H](c4ccc(OC)c(OC)c4)[C@H](C)[C@H]3C)cc2OC)cc1OC | 65 | 110 | 1.7 |
| COc1ccc([C@@H](O)[C@@H](C)Oc2ccc([C@H]3O[C@H](c4ccc(O[C@H](C)[C@H](O)c5ccc6c(c5)OCO6)c(OC)c4)[C@H](C)[C@H]3C)cc2OC)cc1OC [MANASSANTIN B] | >116.4 | > 200 | 1.72 |
| COc1ccc([C@H]2O[C@@H](c3ccc(OC)c(OC)c3)[C@@H](C)[C@H]2C)cc1OC | 1.2 | 59.8 | 49.9 |
| COc1cc([C@@H](O)[C@@H](C)Oc2ccc([C@@H]3O[C@H](c4ccc(O)c(OC)c4)[C@H](C)[C@H]3C)cc2OC)ccc1O | 3.3 | 23.2 | 6.95 |
| COc1cc([C@H]2O[C@@H](c3cc(OC)c(OC)c(OC)c3)[C@H](C)[C@H]2C)cc(OC)c1OC [EPIGRANDISIN] | >8 | > 200 | 25 |
| COc1cc([C@H]2O[C@@H](c3ccc(OC)c(OC)c3)[C@@H](C)[C@H]2C)ccc1O | 2.3 | 62.3 | 26.9 |
| C=CCc1cc(OC)c(O[C@H](C)[C@H](O)c2cc(OC)c3c(c2)OCO3)c(OC)c1 | 4 | 50.6 | 12.8 |
| COc1cc([C@@H](O)[C@@H](C)Oc2ccc([C@H]3O[C@H](c4ccc(O[C@H](C)[C@H](O)c5ccc6c(c5)OCO6)c(OC)c4)[C@H](C)[C@H]3C)cc2OC)ccc1O [4-O-DEMETHYLMANASSANTIN B] | 20.2 | 70.8 | 3.52 |
| COc1ccc([C@@H](O)[C@@H](C)Oc2ccc([C@H]3O[C@H](c4ccc(O[C@H](C)[C@H](O)c5ccc6c(c5)OCO6)c(OC)c4)[C@H](C)[C@H]3C)cc2OC)cc1O |  | 26.5 | 2.69 |
| COc1ccc([C@@H](O)[C@@H](C)Oc2ccc(C(=O)[C@H](C)[C@H](C)C(=O)c3ccc(O[C@H](C)[C@H](O)c4ccc5c(c4)OCO5)c(OC)c3)cc2OC)cc1OC | >12.4 | > 200 | 16.2 |
| C/C=C/c1cc(OC)c(O[C@H](C)[C@H](O)c2cc(OC)c3c(c2)OCO3)c(OC)c1 | 4.2 | 90.3 | 21.7 |
| COc1ccc([C@H](O)[C@@H](C)Oc2ccc([C@H]3O[C@H](c4ccc5c(c4)OCO5)[C@H](C)[C@H]3C)cc2OC)cc1OC [SAUCERNEOL D] | 41.1 | 45 | 1.09 |
| COc1cc([C@@H](OC(C)=O)[C@@H](C)Oc2c(OC)cc(/C=C/CO)cc2OC)cc(OC)c1OC | >4.2 | > 200 | 44.3 |
| C/C=C/c1ccc(O[C@H](C)[C@H](O)c2ccc(O)c(OC)c2)c(OC)c1 | 2.6 | 61.3 | 23.8 |
| C/C=C/c1cc(OC)c(O[C@@H](C)[C@@H](O)c2cc(OC)c(OC)c(OC)c2)c(OC)c1 | 3.2 | 77.3 | 24 |
| C/C=C/c1cc(OC)c(O[C@H](C)[C@H](OC(C)=O)c2cc(OC)c(OC)c(OC)c2)c(OC)c1 | 3 | 76.8 | 25.4 |
| COc1cc([C@H]2O[C@@H](c3cc(OC)c(OC)c(OC)c3)[C@H](C)[C@@H]2C)cc(OC)c1O | 2.2 | 65.8 | 29.5 |
| C=CCc1cc(OC)c(O[C@H](C)C(=O)c2cc(OC)c(OC)c(OC)c2)c(OC)c1 | >9.1 | > 200 | 21.9 |
| COc1cc([C@H]2O[C@@H](c3cc(OC)c4c(c3)OCO4)[C@H](C)[C@@H]2C)cc(OC)c1OC | 2 | 55 | 27.3 |
